This experiment addresses Wee1-like protein kinase (Homo sapiens) (UniProt P30291). Briefly: WEE1 stabilizers, potency, late-stage follow-up, cell-based, HeLa, WEE1K328M-luciferase, luminescence, assay provider (AID 463080). As to conditions: HeLa WEE1K328M-luciferase stabilization. In outline: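 Material – transfected HeLa with WEE1 K328M–luciferase reporter · Timing – 20 h compound treatment at 37 °C · Detection – lytic luciferase luminescence · Read-out – EC50 of WEE1-fusion to luciferase-only luminescence ratio, higher meaning stabilization · Repeats – four replicate wells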
Wee1-like protein kinase (Homo sapiens), sequence (P30291 whole entry K328M, the tested form may be a part): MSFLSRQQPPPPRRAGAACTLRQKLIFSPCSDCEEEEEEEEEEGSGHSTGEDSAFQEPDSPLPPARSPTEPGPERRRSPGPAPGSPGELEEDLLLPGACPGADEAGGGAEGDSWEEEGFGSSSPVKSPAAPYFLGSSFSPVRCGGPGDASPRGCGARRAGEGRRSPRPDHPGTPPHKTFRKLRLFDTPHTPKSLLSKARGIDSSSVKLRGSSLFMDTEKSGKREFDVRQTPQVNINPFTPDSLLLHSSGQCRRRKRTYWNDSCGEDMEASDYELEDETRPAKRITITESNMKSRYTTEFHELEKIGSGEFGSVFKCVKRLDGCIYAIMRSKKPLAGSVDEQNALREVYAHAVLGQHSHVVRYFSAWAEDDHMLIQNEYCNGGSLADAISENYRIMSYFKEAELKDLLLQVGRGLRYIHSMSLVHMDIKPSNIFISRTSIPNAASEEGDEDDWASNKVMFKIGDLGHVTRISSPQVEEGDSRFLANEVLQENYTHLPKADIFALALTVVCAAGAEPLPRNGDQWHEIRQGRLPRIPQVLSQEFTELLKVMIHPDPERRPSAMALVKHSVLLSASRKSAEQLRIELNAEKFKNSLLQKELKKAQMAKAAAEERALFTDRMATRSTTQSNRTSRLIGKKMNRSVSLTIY
The term EC50 denotes the concentration that produces a half-maximal response. For the molecule `c1ccc2[nH]c(CNc3nc(N4CCOCC4)nc4c3ncn4-c3ccsc3)nc2c1`, the EC50 was 624 nM.

On to `CCOC(=O)c1cccc2[nH]c(CNc3nc(N4CCOCC4)nc4c3ncn4-c3ccsc3)nc12`, for which the EC50 was 207 nM.

For `CC(C)n1cnc2c(NCc3nc4c([N+](=O)[O-])cccc4[nH]3)nc(N3CCOCC3)nc21`, the EC50 was 201 nM.

In the case of `O=[N+]([O-])c1cccc2[nH]c(CNc3nc(N4CCOCC4)nc4c3ncn4-c3ccsc3)nc12`, the EC50 is 40 nM.

On to `Clc1ccc2nc(CNc3nc(N4CCOCC4)nc4c3ncn4-c3ccsc3)[nH]c2c1`, for which the EC50 was 164 nM.

For the origin of these results see PubChem BioAssay AID463080 (The Scripps Research Institute Molecular Screening Center, 2010).
